From ChEMBL document CHEMBL1153533, “Phosphoramidate prodrugs of 2'-C-methylcytidine for therapy of hepatitis C virus infection” (J Med Chem, 2009)

Legend:
[1] = test system: Hepatitis C virus; test: Antiviral activity against HCV infected in human HBI10A cells by subgenomic viral replicon assay; format: functional, organism-based, Hepacivirus hominis
[2] = Cytotoxicity against human HBI10A cells
[3] = Selectivity index, ratio of CC50 for human HBI10A cells to EC50 for HCV infected in human HBI10A cells
Summary of the method: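 Subgenomic HCV replicon assay gives EC₅₀ (n = 2-9 independent determinations). CC₅₀ is the concentration cutting cell viability by 50%. SI = CC₅₀/EC₅₀.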

[4] = test system: Hepatitis C virus; test: Antiviral activity against HCV assessed as logarithmic reduction in plasma viral RNA at 1500 mg, po BID after 14 days; format: functional, Hepacivirus hominis
[5] = Drug concentration in hamster liver assessed as nucleoside triphosphate level at 1.5 umol/kg, sc after 6 hrs; settings: cricetinae, in vivo
[6] = test system: Liver; test: Drug concentration in rat liver assessed as nucleoside triphosphate level at […], sc after 6 hrs; format: ADME, organism-based; settings: in vivo, read-out: Drug uptake
[7] = Drug level in hamster liver assessed as nucleoside triphosphate level at 1 mg/kg, sc after 24 hrs; format: ADME, organism-based; design: dose 1 mg/kg, route subcutaneous; settings: cricetinae, in vivo, read-out: Drug uptake
[8] = Drug level in rabbit liver assessed as nucleoside triphosphate level at 1 mg/kg, sc after 24 hrs; format: ADME, organism-based, Oryctolagus cuniculus; design: dose 1 mg/kg, route subcutaneous; settings: in vivo, read-out: Drug uptake
[9] = test system: Liver; test: Drug level in rat liver assessed as nucleoside triphosphate level at 1 mg/kg, sc after 24 hrs; format: ADME, organism-based; design: dose 1 mg/kg, route subcutaneous; settings: in vivo, read-out: Drug uptake
[10] = test system: Hamster; test: AUC (0 to 48 hrs) in hamster at 1 mg/kg, sc; format: ADME, organism-based, Plasma; design: time < 48 hr, dose 1 mg/kg, route subcutaneous; settings: cricetinae, in vivo
[11] = test system: Hepacivirus hominis; test: Inhibition of HCV NS5B polymerase by cell-based assay
[12] = test system: Hepatitis C virus; test: Antiviral activity against HCV infected in human HBI10A cells at 20 uM by subgenomic viral replicon assay; format: functional, Hepacivirus hominis
[13] = test system: Hepatitis C virus; test: Antiviral activity against HCV assessed as logarithmic reduction in plasma viral RNA at 1500 mg, QD after 14 days; format: functional, Hepacivirus hominis
[14] = test system: Hepatocyte; test: Stability in cryopreserved primary human hepatocytes assessed as increase in intracellular nucleoside triphosphate formation by LC-MS/MS analysis; format: ADME, cell-based
[15] = test system: Hepatitis C virus; test: Antiviral activity against HCV assessed as logarithmic reduction in plasma viral RNA at 800 mg, po BID after 14 days; format: functional, Hepacivirus hominis
[16] = Stability in human HBI10A cells assessed as intracellular nucleoside triphosphate AUC (0 to 24 hrs) at 100 uM by LC-MS/MS analysis

SMILES | EC50 ([1]; Hepatitis C virus, HBI10A) | CC50 [2] | Ratio CC50/EC50 [3] | also measured
COC(=O)[C@H](C)NP(=O)(OC[C@H]1O[C@@H](n2ccc(N)nc2=O)[C@](C)(O)[C@@H]1O)Oc1ccc(OC)cc1 (mixture of isomers) | 3700 nM | > 50 µM | >13 | –
CCOC(=O)[C@H](C)NP(=O)(OC[C@H]1O[C@@H](n2ccc(N)nc2=O)[C@](C)(O)[C@@H]1O)Oc1ccc(C[C@H](N)C(=O)OC)cc1 (stereo partly specified) | > 20000 nM | > 20 µM | – | –
CCOC(=O)[C@H](Cc1c[nH]c2ccccc12)NP(=O)(OC[C@H]1O[C@@H](n2ccc(N)nc2=O)[C@](C)(O)[C@@H]1O)Oc1ccc(Cl)cc1 (single isomer, unassigned) | 17000 nM | > 50 µM | >3 | –
CCOC(=O)[C@@H](NP(=O)(OC[C@H]1O[C@@H](n2ccc(N)nc2=O)[C@](C)(O)[C@@H]1O)Oc1ccc(Cl)cc1)c1ccccc1 (mixture of isomers) | 7400 nM | > 20 µM | >2.5 | –
CCOC(=O)[C@H](C)NP(=O)(OC[C@H]1O[C@@H](n2ccc(N)nc2=O)[C@](C)(O)[C@@H]1O)Oc1ccc(Cl)cc1 (stereo partly specified) | – | > 20 µM | – | EC50 ([1]; hbi10a): 1000 nM
CCOC(=O)[C@H](C)NP(=O)(OC[C@H]1O[C@@H](n2ccc(N)nc2=O)[C@](C)(O)[C@@H]1O)Oc1ccccc1C(=O)OC (mixture of isomers) | 11000 nM | > 50 µM | >5 | –
CC(C)C(=O)OC[C@H]1O[C@@H](n2ccc(N)nc2=O)[C@](C)(F)[C@@H]1OC(=O)C(C)C [MERICITABINE] | – | – | – | Activity [4]: 2.7
CCOC(=O)[C@H](C)NP(=O)(OC[C@H]1O[C@@H](n2ccc(N)nc2=O)[C@](C)(O)[C@@H]1O)Oc1ccccc1C (stereo partly specified) | 180 nM | 9 µM | 50 | –
COC(=O)CCNP(=O)(OC[C@H]1O[C@@H](n2ccc(N)nc2=O)[C@](C)(O)[C@@H]1O)Oc1ccc(Cl)cc1 (mixture of isomers) | > 20000 nM | > 20 µM | – | –
CCCC(CCC)C(=O)OCCNP(=O)(O)OC[C@H]1O[C@@H](n2ccc(N)nc2=O)[C@](C)(O)[C@@H]1O | – | – | – | Drug uptake [5]: 13 µM; concentration [6]: 36 µM
CCOC(=O)[C@H](C)NP(=O)(OC[C@H]1O[C@@H](n2ccc(N)nc2=O)[C@](C)(O)[C@@H]1O)Oc1ccc2c(ccn2C(=O)OC(C)(C)C)c1 (stereo partly specified) | 500 nM | > 20 µM | 40 | –
CCOC(=O)[C@H](C)NP(=O)(OCc1ccccc1)OC[C@H]1O[C@@H](n2ccc(N)nc2=O)[C@](C)(O)[C@@H]1O (stereo partly specified) | > 20000 nM | > 20 µM | – | –
CCCC(CCC)COC(=O)[C@H](C)NP(=O)(O)OC[C@H]1O[C@@H](n2ccc(N)nc2=O)[C@](C)(O)[C@@H]1O | 8200 nM | > 100 µM | – | Drug uptake [5]: 39 µM; concentration [7]: 6 µM; concentration [8]: 4.1 µM; concentration [9]: 2900 nM; AUC [10]: 700 µM·h; concentration [6]: 5 µM
CCOC(=O)[C@H](C)NP(=O)(OC[C@H]1O[C@@H](n2ccc(N)nc2=O)[C@](C)(O)[C@@H]1O)Oc1ccc(Cl)cc1 (mixture of isomers) | – | – | – | EC50 ([1]; hbi10a): 1800 nM
CCCC[C@H](NP(=O)(OC[C@H]1O[C@@H](n2ccc(N)nc2=O)[C@](C)(O)[C@@H]1O)Oc1ccc(Cl)cc1)C(=O)OCC (mixture of isomers) | 1500 nM | > 20 µM | >13 | –
C[C@@]1(O)[C@H](O)[C@@H](CO)O[C@H]1n1ccc(N)nc1=O | – | – | – | Activity [11]: 2 µM

SMILES | EC50 ([1]; Hepatitis C virus, HBI10A) | CC50 [2] | Ratio CC50/EC50 [3] | also measured
CCOC(=O)[C@H](C)NP(=O)(OC[C@H]1O[C@@H](n2ccc(N)nc2=O)[C@](C)(O)[C@@H]1O)Oc1cccc2ccccc12 (stereo partly specified) | 200 nM | 15 µM | 75 | –
CCCCOC(=O)[C@H](C)NP(=O)(OC[C@H]1O[C@@H](n2ccc(N)nc2=O)[C@](C)(O)[C@@H]1O)Oc1ccc(Cl)c2ccccc12 (mixture of isomers) | 160 nM | > 20 µM | 125 | –
COCCCOC(=O)[C@H](C)NP(=O)(OC[C@H]1O[C@@H](n2ccc(N)nc2=O)[C@](C)(O)[C@@H]1O)Oc1ccccc1 (stereo partly specified) | 1900 nM | > 20 µM | – | –
CCOC(=O)[C@H](C)NP(=O)(OC[C@H]1O[C@@H](n2ccc(N)nc2=O)[C@](C)(O)[C@@H]1O)OCC(Cl)(Cl)Cl (stereo partly specified) | 10000 nM | > 50 µM | >5 | inhibition at 20 µM [12]: 52%
CCCOC(=O)[C@H](C)NP(=O)(OC[C@H]1O[C@@H](n2ccc(N)nc2=O)[C@](C)(O)[C@@H]1O)Oc1ccccc1 (stereo partly specified) | 970 nM | > 20 µM | – | –
COC(=O)[C@@H](C)NP(=O)(OC[C@H]1O[C@@H](n2ccc(N)nc2=O)[C@](C)(O)[C@@H]1O)Oc1ccc(Cl)cc1 (mixture of isomers) | 7700 nM | > 20 µM | >2.5 | –
CCOC(=O)[C@H](C)NP(=O)(OC[C@H]1O[C@@H](n2ccc(N)nc2=O)[C@](C)(O)[C@@H]1O)Oc1cc(C)c(Cl)cc1C(C)C (stereo partly specified) | 190 nM | 9 µM | 47 | –
CC(C)C(=O)OC[C@@]1(N=[N+]=[N-])O[C@@H](n2ccc(N)nc2=O)[C@H](OC(=O)C(C)C)[C@@H]1OC(=O)C(C)C [BALAPIRAVIR] | – | – | – | Activity [13]: 1.2
COC(=O)[C@H](C)NP(=O)(OC[C@H]1O[C@@H](n2ccc(N)nc2=O)[C@](C)(O)[C@@H]1O)Oc1ccc(C(F)(F)F)cc1 (stereo partly specified) | 9600 nM | > 50 µM | >5 | –
CCCCOC(=O)[C@H](C)NP(=O)(OC[C@H]1O[C@@H](n2ccc(N)nc2=O)[C@](C)(O)[C@@H]1O)Oc1cccc2ccccc12 (stereo partly specified) | 90 nM | 9 µM | – | –
CCCCOC(=O)[C@H](C)NP(=O)(OC[C@H]1O[C@@H](n2ccc(N)nc2=O)[C@](C)(O)[C@@H]1O)Oc1ccccc1Cl (stereo partly specified) | 870 nM | > 20 µM | >23 | –
CCOC(=O)[C@H](C)NP(=O)(OC[C@H]1O[C@@H](n2ccc(N)nc2=O)[C@](C)(O)[C@@H]1O)Oc1ccc(Cl)cc1 (single isomer, unassigned) | – | – | – | EC50 ([1]; hbi10a): 7900 nM
COC(=O)CNP(=O)(OC[C@H]1O[C@@H](n2ccc(N)nc2=O)[C@](C)(O)[C@@H]1O)Oc1ccc(Cl)cc1 (mixture of isomers) | 800 nM | > 20 µM | >25 | –
CCOC(=O)[C@H](CC(C)C)NP(=O)(OC[C@H]1O[C@@H](n2ccc(N)nc2=O)[C@](C)(O)[C@@H]1O)Oc1ccc(Cl)cc1 (mixture of isomers) | 7000 nM | > 50 µM | >7 | –
COC(=O)[C@H](Cc1ccccc1)NP(=O)(OC[C@H]1O[C@@H](n2ccc(N)nc2=O)[C@](C)(O)[C@@H]1O)Oc1ccc(Cl)cc1 (mixture of isomers) | > 20000 nM | > 20 µM | – | –
CC(C)[C@H](N)C(=O)O[C@@H]1[C@@H](CO)O[C@@H](n2ccc(N)nc2=O)[C@]1(C)O [VALOPICITABINE] | 7600 nM | > 100 µM | >13 | Activity [14]: Dose-dependent effect; Activity [15]: 1.2; AUC [16]: 70 µM·h
